The text below walks through data of ChEMBL document CHEMBL3588754, “Parallel Synthesis of Hexahydrodiimidazodiazepines Heterocyclic Peptidomimetics and Their in Vitro and in Vivo Activities at μ (MOR), δ (DOR), and κ (KOR) Opioid Receptors” (J Med Chem, 2015).

In one assay the target is Mu-type opioid receptor (Rattus norvegicus, UniProt P33535). The experiment in a line: Displacement of [3H]DAMGO from mu opioid receptor in rat cortices by competition binding assay. The procedure, abridged:
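Rat cortex membranes were prepared in 50 mM Tris pH 7.4, preincubated at 37 °C for 30 min, and resuspended with 2 mg/mL bovine serum. Assay used 2 nM [3H]DAMGO. Binding was stopped by filtration through BSA-soaked GF/B filters, followed by scintillation counting. IC50 was converted to Ki. Values are mean ± SD of two experiments, each in duplicate.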

The target of assay [1] is Delta-type opioid receptor (Rattus norvegicus, UniProt P33533). Kind of assay: Displacement of [3H]DPDPE from delta opioid receptor in rat cortices by competition binding assay. The procedure, abridged: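 Rat cortex membranes were prepared in 50 mM Tris pH 7.4 with 10 mM MgCl2 and 200 μM PMSF. Assay used 2 nM [3H]DPDPE, incubated 2.5 h at 25 °C. Unlabeled DPDPE defined nonspecific binding. Filtration was through BSA-soaked GF/B filters, with scintillation counting. Ki is mean ± SD of two experiments, each in duplicate.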

The target of assay [2] is Kappa-type opioid receptor (Cavia porcellus, UniProt P41144). The experiment in a line: Displacement of [3H]U69593 from kappa opioid receptor in guinea pig cortices and cerebella by competition binding assay. The essentials: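 Guinea pig cortex and cerebellum membranes were prepared in 50 mM Tris pH 7.4 with 10 mM MgCl2. Assay used 2 nM [3H]U69,593, incubated 2 h at 25 °C. Unlabeled U50,488 defined nonspecific binding. Filtration was through GF/B filters, with scintillation counting. Ki is mean ± SD of two experiments, each in duplicate.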

The species named for assay [3] is Mus musculus. Kind of assay: Ratio of ED50 for antinociceptive effect in C57BL/6 mouse by 55 degC Warm water tail withdrawal assay to ED50 for analgesic activity in C57BL/6 mouse by acetic acid writhing assay. Format: functional. The procedure, abridged: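 Index from ip ED50 values in adult male C57BL/6J mice given ip doses in 1:1:8 ethanol/Tween-80/saline (n = 8/dose). Tail-withdrawal: 55 °C water, read at 30 min, % antinociception against baseline with a 15 s cutoff. Writhing: 0.9% acetic acid ip 25 min post-dose, writhes counted over 15 min, compared with vehicle. ED50 from regression; ratio is tail-withdrawal/writhing.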

Assay [4] has as its system Mus musculus. Kind of assay: Antinociceptive effect in icv dosed C57BL/6 mouse assessed as tail withdrawal latency measured up to 2 hrs by 55 degC Warm water tail withdrawal assay. Format: functional.
In assay [5] the test system is Mus musculus. Kind of assay: Antinociceptive effect in po dosed C57BL/6 mouse assessed as tail withdrawal latency measured up to 2 hrs by 55 degC Warm water tail withdrawal assay. Format: functional. Conditions: C57BL/6, Tail.
Assay [6] concerns Mus musculus. The experiment in a line: Antinociceptive effect in ip dosed C57BL/6 mouse assessed as tail withdrawal latency measured up to 2 hrs by 55 degC Warm water tail withdrawal assay. Conditions: C57BL/6, Tail. Format: functional.
The target of assay [7] is Delta-type opioid receptor (Homo sapiens, UniProt P41143). The experiment in a line: Agonist activity at delta opioid receptor (unknown origin) expressed in CHO-K1 cells assessed as inhibition of forskolin-induced cAMP accumulation by FRET assay. Format: functional, cell-based. The procedure, abridged:
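CHO cells stably expressing DOR, plated at 20 000 cells/well (figure legend: 100 000). Exposed to test agent with 4 μM forskolin (legend: 1 μM) in 1× PBS with 1 mM […] for 30 min at rt. HTRF cAMP read-out with europium cryptate and d2 in lysis buffer for 1 h. EC50 ± SEM from three experiments, two replicates each.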

Turning to `Oc1ccc(C[C@H]2CN3C(=CC4=NC[C@H](Cc5ccc(O)cc5)N4C[C@@H]3Cc3ccccc3)N2CCc2ccccc2)cc1`, the figures for the Ki (at Mu-type opioid receptor; in assay [1]; in assay [2]) were 0.393 µM, 0.05 µM and 0.767 µM, respectively.

For the compound `Oc1ccc(C[C@H]2CN3C(=CC4=NC[C@H](Cc5ccccc5)N4C[C@@H]3Cc3ccccc3)N2CCc2ccccc2)cc1`, the Ki was 3.15 µM on Mu-type opioid receptor, 1.28 µM in assay [1] and greater than 10 µM in assay [2].

Consider `Oc1ccc(C[C@H]2CN3C(=CC4=NC[C@H](Cc5ccccc5)N4C[C@@H]3Cc3ccc(O)cc3)N2)cc1`, for which the Ki on Mu-type opioid receptor was found to be 1.18 µM; in assay [1], 0.338 µM; in assay [2] it was 4.14 µM.

With `CN1CC[C@]23c4c5ccc(O)c4O[C@H]2[C@@H](O)C=C[C@H]3[C@H]1C5` [MORPHINE], the “Ratio ED50” value in the assay filed under Mus musculus [3] turned out to be 2.23. Besides, the Activity entry in the assay on Mus musculus [4] is “Dose-dependent effect”. In addition, the ED50 with Mus musculus [5] came to 2.07 mg/kg; with Mus musculus [6], 3.91 mg/kg.

`CC(C)C[C@H]1CN2C(=CC3=NC[C@H](C(C)C)N3C[C@@H]2Cc2ccccc2)N1CCc1ccccc1`: the Ki at Mu-type opioid receptor was 2.75 µM; in assay [1], 1.02 µM; in assay [2] it was 1.4 µM.

Regarding `Oc1ccc(C[C@H]2CN3C(=CC4=NC[C@H](Cc5ccc(O)cc5)N4C[C@@H]3Cc3ccc(O)cc3)N2CCc2ccccc2)cc1`, the Ki at Mu-type opioid receptor turned out to be 0.246 µM; in assay [1] it was 0.392 µM; in assay [2] it was 1.55 µM.

In the case of `CC(C)[C@H]1CN=C2C=C3N(CCc4ccccc4)[C@@H](Cc4ccc(O)cc4)CN3[C@@H](Cc3ccccc3)CN21`, the Ki at Mu-type opioid receptor is 1.11 µM; in assay [1] it was 1.38 µM; in assay [2], 1.9 µM.

`Oc1ccc(C[C@H]2CN3C(=CC4=NC[C@H](Cc5ccc(O)cc5)N4C[C@@H]3Cc3ccc(O)cc3)N2)cc1`: the Ki at Mu-type opioid receptor worked out at 0.552 µM; in assay [1], 0.316 µM; in assay [2], 3.76 µM.

With `CC(C)C[C@H]1CN2C(=CC3=NC[C@H](Cc4ccccc4)N3C[C@@H]2Cc2ccc(O)cc2)N1`, the figures for the Ki (at Mu-type opioid receptor; in assay [1]; in assay [2]) were 1.33 µM, 0.057 µM and 3.44 µM, respectively. The EC50 in assay [7] worked out at 6.36 µM.

Take `Oc1ccc(C[C@H]2CN3C(=CC4=NC[C@H](Cc5ccccc5)N4C[C@@H]3Cc3ccc(O)cc3)N2CCc2ccccc2)cc1`: the results for the Ki (at Mu-type opioid receptor; in assay [1]; in assay [2]) were 0.878 µM, 0.188 µM and 1.31 µM, respectively.

As for `CC(C)C[C@H]1CN2C(=CC3=NC[C@H](C(C)C)N3C[C@@H]2Cc2ccccc2)N1`, the values for the Ki (at Mu-type opioid receptor; in assay [1]; in assay [2]) were greater than 10 µM, no less than 10 µM and 1.08 µM, respectively.

Turning to `CC(C)C[C@H]1CN2C(=CC3=NC[C@H](Cc4ccccc4)N3C[C@@H]2Cc2ccc(O)cc2)N1CCc1ccccc1`, the values for the Ki (on Mu-type opioid receptor; in assay [1]; in assay [2]) were 0.949 µM, 0.037 µM and 0.642 µM, respectively. The EC50 in assay [7] is 1.64 µM.

`CC(C)C[C@H]1CN2C(=CC3=NC[C@H](C(C)C)N3C[C@@H]2Cc2ccc(O)cc2)N1`: the results for the inhibition constant Ki (at Mu-type opioid receptor; in assay [1]; in assay [2]) were 1.19 µM, 0.215 µM and 0.209 µM, respectively.

Regarding `Oc1ccc(C[C@H]2CN3C(=CC4=NC[C@H](Cc5ccccc5)N4C[C@@H]3Cc3ccccc3)N2)cc1`, the inhibitory constant (Ki) on Mu-type opioid receptor came to 0.566 µM; in assay [1], 2.09 µM; in assay [2] it was 8.39 µM.

With `CC(C)[C@H]1CN=C2C=C3N[C@@H](Cc4ccc(O)cc4)CN3[C@@H](Cc3ccccc3)CN21`, the values for the Ki (on Mu-type opioid receptor; in assay [1]; in assay [2]) were 5.04 µM, no less than 10 µM and 1.95 µM, respectively.

On to `Oc1ccc(C[C@H]2CN3C(=CC4=NC[C@H](Cc5ccc(O)cc5)N4C[C@@H]3Cc3ccccc3)N2)cc1`, for which the Ki at Mu-type opioid receptor is 0.605 µM; in assay [1], 0.069 µM; in assay [2], 2.37 µM.
